Here are results for 41 molecules from BindingDB's records for doi:10.1021/jm030913e (Ucb Pharma, 2004).

This test has as its target Synaptic vesicle glycoprotein 2A (Rattus norvegicus, UniProt Q02563). Description: In vitro inhibitory activity against [3H](2S)-2-[4-(3-azidophenyl)-2-oxopyrrolidin-1-yl]butanamide binding to levetiracetam binding site. The essentials: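 Rat cerebral cortex membranes (male Sprague-Dawley, 200–250 g), homogenised in Tris-HCl/sucrose at 4 °C, washed, preincubated 15 min at 37 °C. Binding: 4 °C for 120 min in 50 mmol/L Tris-HCl pH 7.4 with 2 mmol/L MgCl2, 1–2 × 10^-9 mol/L tritiated azidophenyl radioligand, rising test concentrations. Nonspecific binding with 10^-3 mol/L levetiracetam. Rapid filtration, scintillation counting. pIC50 is the mean of two independent determinations.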

pIC50: −log10 of the molar value.

Chain of Synaptic vesicle glycoprotein 2A (Q02563 whole entry): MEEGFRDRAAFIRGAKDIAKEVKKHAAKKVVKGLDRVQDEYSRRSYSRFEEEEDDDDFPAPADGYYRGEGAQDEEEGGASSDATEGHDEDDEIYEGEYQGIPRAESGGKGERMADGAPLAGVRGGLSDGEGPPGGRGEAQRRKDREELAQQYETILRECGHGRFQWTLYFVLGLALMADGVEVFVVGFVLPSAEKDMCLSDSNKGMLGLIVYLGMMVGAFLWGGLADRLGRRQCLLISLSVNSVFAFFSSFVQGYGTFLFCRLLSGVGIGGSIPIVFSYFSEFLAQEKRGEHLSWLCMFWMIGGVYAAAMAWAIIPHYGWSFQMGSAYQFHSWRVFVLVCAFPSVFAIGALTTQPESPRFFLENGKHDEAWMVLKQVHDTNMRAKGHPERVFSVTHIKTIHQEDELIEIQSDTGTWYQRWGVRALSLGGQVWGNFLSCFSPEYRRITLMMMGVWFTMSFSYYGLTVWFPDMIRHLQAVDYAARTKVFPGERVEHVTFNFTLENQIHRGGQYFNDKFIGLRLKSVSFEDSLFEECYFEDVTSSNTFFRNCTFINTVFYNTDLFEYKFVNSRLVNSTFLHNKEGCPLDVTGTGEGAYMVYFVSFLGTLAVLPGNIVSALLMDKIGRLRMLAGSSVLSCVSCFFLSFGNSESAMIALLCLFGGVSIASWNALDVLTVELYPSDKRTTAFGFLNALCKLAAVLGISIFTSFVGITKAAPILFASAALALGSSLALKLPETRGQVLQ

The term pIC50 denotes the IC50 on a negative log10 scale, so that one unit is a factor of ten. Read a low pIC50 as a large IC50. Take `CCCCN(C(=O)CC)[C@@H](CC)C(N)=O`: the pIC50 was 5.00.

Molecule `CCCCCCCCN(C(=O)CC)C(CC)C(N)=O` (stereo unspecified) had a pIC50 of 5.40.

For the molecule `CC[C@@H](C(N)=O)N1CC(CC2CC2)CC1=O` (stereo partly specified), the pIC50 was 6.90.

On to `CC[C@@H](C(N)=O)N1CCCC1=O` [UCB-22059], for which the negative-log IC50 (pIC50) is 6.10.

`CCC(C(N)=O)N1CC(C(C)C)CC1=O` (stereo unspecified): the pIC50 is 5.40.

Molecule `CCCCCN(C(=O)CC)C(CC)C(N)=O` (stereo unspecified) had a pIC50 of 5.70.

In turn, `CC[C@@H](C(=N)N)N1CCCC1=O` had a pIC50 of 4.90.

In turn, `CC[C@@H](C(N)=O)N1C(=O)CCC1C` (stereo partly specified) had a pIC50 of 5.60.

Molecule `CC[C@@H](C(N)=O)N1CC(CC(C)(C)C)CC1=O` (stereo partly specified) showed a pIC50 of 6.10.

Molecule `CC[C@@H](C(=O)NO)N1CCCC1=O` gave a pIC50 of 5.70.

`CCCC1(C)CC(=O)N([C@@H](CC)C(N)=O)C1` (stereo partly specified) gave a pIC50 of 6.40.

The molecule `CCC[C@@H](C(N)=O)N1CCCC1=O` had a negative logarithm of the IC50 (pIC50) of 5.30.

`CC[C@@H](C(N)=O)N1CCC(C)C1=O` (stereo partly specified) showed a negative logarithm of the IC50 (pIC50) of 4.70.

`CCC(C(N)=O)N1CC(Cc2ccccc2)CC1=O` (stereo unspecified) had a pIC50 of 5.60.

`CCCCC1CC(=O)N(C(CC)C(N)=O)C1` (stereo unspecified) gave a pIC50 of 6.40.

`CCCCCC1CC(=O)N(C(CC)C(N)=O)C1` (stereo unspecified): the pIC50 was 5.90.

Take `CCC(C(N)=O)N1CC(COC)CC1=O` (stereo unspecified): the negative logarithm of the IC50 (pIC50) is 5.80.

Consider `CC[C@@H](C(N)=O)N1C[C@H](CO[N+](=O)[O-])CC1=O`, for which the pIC50 is 7.00.

`CCC[C@@H]1CC(=O)N([C@@H](CC)C(N)=O)C1` [UCB-34714] showed a negative-log IC50 (pIC50) of 7.00.

As to `CC[C@@H](C(N)=O)N1C[C@H](CF)CC1=O`, the negative logarithm of the IC50 (pIC50) was 5.90.

In turn, `CC[C@@H](C(N)=O)N1C[C@H](CN=[N+]=[N-])CC1=O` showed a pIC50 of 7.10.

`CC[C@@H](C(N)=O)N1C[C@H](CSC)CC1=O` showed a pIC50 of 6.90.

`CC[C@@H](C(N)=O)N1C[C@H](CCl)CC1=O`: the negative-log IC50 (pIC50) was 6.70.

`CC[C@@H](C(=O)NC)N1CCCC1=O` had a pIC50 of 4.90.

With `CC[C@H](C(N)=O)N1CCCC1=O` [Levitiracetam], the negative-log IC50 (pIC50) was above 3.00.

`CCC(C(=O)NN)N1CCCC1=O` (stereo unspecified) showed a negative-log IC50 (pIC50) of 5.20.

`CCC(C(=O)N(C)O)N1CCCC1=O` (stereo unspecified): the negative-log IC50 (pIC50) is 4.70.

Molecule `CC(C)C(C(N)=O)N1CCCC1=O` (stereo unspecified) showed a pIC50 of 4.70.

Regarding `NC(=O)CN1CCCC1=O` [2-(2-oxopyrrolidin-1-yl)acetamide], the pIC50 was 4.40.

`CCC(C(N)=O)N1C(=O)CCC1(C)C` (stereo unspecified): the negative-log IC50 (pIC50) was 4.20.

In turn, `C[C@@H](C(N)=O)N1CCCC1=O` gave a negative-log IC50 (pIC50) of 5.50.

Turning to `CCC1CC(=O)N([C@@H](CC)C(N)=O)C1` (stereo partly specified), the pIC50 is 5.90.

`CC[C@@H](C(N)=O)N1C[C@H](CBr)CC1=O` showed a pIC50 of 6.60.

The molecule `CCC[C@H](C(N)=O)N1CCCC1=O` showed a pIC50 of 3.00.

Consider `CCC[C@H]1CC(=O)N([C@@H](CC)C(N)=O)C1`, for which the pIC50 is 6.60.

Consider `CC[C@@H](C(N)=O)N1C[C@H](C)CC1=O`, for which the negative logarithm of the IC50 (pIC50) is 5.90.

In the case of `CC[C@@H](C(N)=O)N(C)C(C)=O`, the pIC50 was 4.80.

Consider `CCCCCCCN(C(=O)Cc1ccc(OC)cc1)C(CC)C(N)=O` (stereo unspecified), for which the pIC50 was 5.60.

`CC[C@@H](C(N)=O)N1CC(NC(=O)OC)CC1=O` (stereo partly specified) had a negative logarithm of the IC50 (pIC50) of 5.80.

`CC[C@@H](C(N)=O)N1C[C@H](CI)CC1=O`: the pIC50 was 6.80.

`CCCCCCCCN(C(=O)Cc1ccc(Cl)cc1)C(CC)C(N)=O` (stereo unspecified) gave a negative logarithm of the IC50 (pIC50) of 5.70.
